Calls of active or inactive are those of the source. The rule behind the calls is not given here.
Legend:
Oocyte [1] = test: Modulation of GABAA receptor alpha1(Q241L)beta2gamma2L mutant expressed in Xenopus laevis oocytes assessed as potentiation of GABA-induced chloride currents at 1 uM by electrophysiology assay; type: cell-based
Outline: (§1)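 Oocytes were coinjected with α1(Q241L) cRNA plus wild-type β2 and γ2L cRNA. Recording was by two-electrode voltage clamp at −70 mV, 2–5 days after injection. Responses to a sequence of compound applications were normalised, 4 oocytes per receptor type.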

Xenopus laevis [2] = test: Anesthetic effect on Xenopus laevis tadpole assessed as loss of righting reflex; type: functional, organism-based
Outline: (§2)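 Xenopus laevis tadpoles, N = 10 or more per concentration, at five or more concentrations from 0.01 μM to 30 μM. Loss of righting reflex (LRR) and loss of swimming reflex (LSR) were scored. EC50 and nHill were taken from concentration–response curves. Recovery was checked after an overnight period. Mean ± SEM.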

Oocyte [3] = test: Modulation of rat alpha1beta2gamma2L GABAA receptor expressed in Xenopus laevis oocytes assessed as potentiation of GABA-induced chloride currents at 0.1 uM by electrophysiology assay relative to control; type: cell-based
Oocyte [4] = test: Modulation of rat alpha1beta2gamma2L GABAA receptor expressed in Xenopus laevis oocytes assessed as potentiation of GABA-induced chloride currents at 10 uM by electrophysiology assay relative to control; type: cell-based
[5] = Displacement of [35S]TBPS from GABAA receptor picrotoxin binding site in rat brain membranes; type: cell membranes
Oocyte [6] = test: Modulation of rat alpha1beta2gamma2L GABAA receptor expressed in Xenopus laevis oocytes assessed as […] at 10 uM by electrophysiology assay relative to GABA; type: cell-based
Outline: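 Rat α1β2γ2L receptors in Xenopus oocytes, two-electrode voltage clamp at −70 mV. Current gated directly by 10 μM compound without GABA, expressed as the ratio to the current from 2 μM GABA. At least four oocytes. Mean ± SEM.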

Oocyte [7] = test: Modulation of rat alpha1beta2gamma2L GABAA receptor expressed in Xenopus laevis oocytes assessed as potentiation of GABA-induced chloride currents at 1 uM by electrophysiology assay relative to control; type: cell-based
Xenopus laevis [8] = test: Anesthetic effect on Xenopus laevis tadpole assessed as loss of swimming reflex; type: functional, organism-based; outline: as §2
Xenopus laevis [9] = test: Anesthetic effect on Xenopus laevis tadpole assessed as loss of swimming reflex at 10 uM; type: functional, organism-based
Outline: (§3)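 Tadpoles, 10 per group, exposed at 10 μM. Each animal was scored for swimming reflex, and for death without overnight recovery from loss of swimming reflex. Results are given as the number of animals out of 10.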

Rattus norvegicus = organism: Rattus norvegicus; test: Displacement of [35S]TBPS from GABAA receptor picrotoxin binding site in rat brain membranes at 10 uM; type: cell membranes
Oocyte [10] = test: Modulation of GABAA receptor alpha1(Q241L)beta2gamma2L mutant expressed in Xenopus laevis oocytes assessed as potentiation of GABA-induced chloride currents at 0.5 uM by electrophysiology assay; type: cell-based; outline: as §1
Oocyte [11] = test: Modulation of rat alpha1beta2gamma2L GABAA receptor expressed in Xenopus laevis oocytes assessed as potentiation of GABA-induced chloride currents at 0.5 uM by electrophysiology assay relative to control; type: cell-based
Xenopus laevis [12] = organism: Xenopus laevis; test: Toxicity in Xenopus laevis tadpole assessed as mortality at 10 uM; type: organism-based; details: in vivo; outline: as §3

In the case of `C[C@@]12CC[C@H](O)C[C@H]1C[C@@H](OCc1ccccc1)[C@@H]1[C@@H]2CC[C@@]2(C)C(=O)CC[C@@H]12`, the Activity (Oocyte [1]) is reported as “inactive”, the EC50 (Xenopus laevis [2]) is reported as 1210 nM and the Ratio (Oocyte [3]) is reported as 1.25. It also gave a Ratio (Oocyte [4]) of 25.2, an IC50 [5] of 168 nM and a Ratio (Oocyte [6]) of 0.11. For the same compound, the Ratio (Oocyte [7]) was 5.74 and the EC50 (Xenopus laevis [8]) was 2930 nM.

`C[C@]12CC[C@@H](O)C[C@@H]1C[C@H](OCc1ccccc1)[C@@H]1[C@@H]2CC[C@@]2(C)[C@H]1CC[C@@]21CO1` gave an EC50 (Xenopus laevis [2]) of 3220 nM, a Ratio (Oocyte [3]) of 0.83 and a Ratio (Oocyte [4]) of 0.77. It also gave an IC50 [5] of 6750 nM, a Ratio (Oocyte [6]) of 0.09 and a Ratio (Oocyte [7]) of 0.88. It also gave an EC50 (Xenopus laevis [8]) of 7940 nM.

In the case of `C[C@]12CC[C@@H](O)C[C@@H]1C[C@H](OCc1ccccc1)[C@@H]1[C@@H]2CC[C@]2(C)C(=O)CC[C@@H]12`, the EC50 (Xenopus laevis [2]) is reported as greater than 10000 nM, the Ratio (Oocyte [3]) is reported as 0.97 and the Activity (Xenopus laevis [9]) is reported as “inactive”. It also gave a Ratio (Oocyte [4]) of 0.76, an IC50 [5] greater than 10000 nM and an inhibition (Rattus norvegicus) of 35%. For the same compound, the Ratio (Oocyte [6]) was 0 and the Ratio (Oocyte [7]) was 0.9.

For `CC(=O)[C@H]1CC[C@H]2[C@@H]3CC[C@H]4C[C@H](O)CC[C@]4(C)[C@H]3CC[C@]12C` [BREXANOLONE], the Activity (Oocyte [10]) was “inactive”, the Ratio (Oocyte [3]) was 1.26 and the Ratio (Oocyte [4]) was 9.65. The Activity (Oocyte [11]) was “inactive”, the IC50 [5] was 74 nM and the Ratio (Oocyte [6]) was 0.37. For the same compound, the Ratio (Oocyte [7]) was 3.89.

In the case of `C[C@]12CC[C@@H](O)C[C@@H]1CC[C@@H]1[C@@H]2[C@@H](OCc2ccccc2)C[C@@]2(C)[C@H]1CC[C@@]21CO1`, the Activity (Oocyte [10]) is reported as “inactive”, the EC50 (Xenopus laevis [2]) is reported as 70 nM and the Ratio (Oocyte [3]) is reported as 2.99. The Ratio (Oocyte [4]) was 31.1, the Activity (Oocyte [11]) was “inactive” and the IC50 [5] was 15 nM. The Ratio (Oocyte [6]) was 0.42, the Ratio (Oocyte [7]) was 21.2 and the EC50 (Xenopus laevis [8]) was 270 nM.

`C[C@@]12CCC3C(CC[C@@H]4C[C@@H](O)CC[C@@]34C)C1CCC2=O` (single isomer, unassigned) showed a Ratio (Oocyte [3]) of 1.27, a Ratio (Oocyte [4]) of 18.9 and an IC50 [5] of 311 nM. For the same compound, the Ratio (Oocyte [6]) was 0.03 and the Ratio (Oocyte [7]) was 3.66.

With `C[C@@]12CC[C@H](O)C[C@H]1CCC1C2CC[C@]2(C)C1CC[C@]21CO1` (single isomer, unassigned) the Ratio (Oocyte [3]) was 2.62, the Ratio (Oocyte [4]) was 26.3 and the IC50 [5] was 467 nM. It also gave a Ratio (Oocyte [6]) of 0.1 and a Ratio (Oocyte [7]) of 15.9.

With `C[C@]12CC[C@@H](O)C[C@@H]1CC[C@@H]1[C@@H]2CC[C@]2(C)C(=O)CC[C@@H]12` [ANDROSTERONE] the Ratio (Oocyte [3]) was 0.97, the Activity (Xenopus laevis [9]) was “inactive” and the Ratio (Oocyte [4]) was 5.44. For the same compound, the IC50 [5] was 410 nM, the Ratio (Oocyte [6]) was 0.02 and the Ratio (Oocyte [7]) was 1.41.

Compound `C[C@@]12CC[C@H](O)C[C@H]1CC[C@@H]1[C@@H]2[C@H](OCc2ccccc2)C[C@]2(C)[C@H]1CC[C@]21CO1` has an EC50 (Xenopus laevis [2]) of 2640 nM, a Ratio (Oocyte [3]) of 1.01 and a Ratio (Oocyte [4]) of 3.21. It also gave an IC50 [5] of 2050 nM, a Ratio (Oocyte [6]) of 0.05 and a Ratio (Oocyte [7]) of 1.3. It also gave an EC50 (Xenopus laevis [8]) of 2740 nM.

In the case of `C[C@@]12CC[C@H](O)C[C@H]1C[C@@H](OCc1ccccc1)[C@@H]1[C@@H]2CC[C@]2(C)[C@H]1CC[C@]21CO1`, the Activity (Oocyte [10]) is reported as “inactive”, the EC50 (Xenopus laevis [2]) is reported as 310 nM and the Ratio (Oocyte [3]) is reported as 3.47. For the same compound, the Ratio (Oocyte [4]) was 32.4, the Activity (Oocyte [11]) was “inactive” and the IC50 [5] was 52 nM. The Ratio (Oocyte [6]) was 0.22, the Ratio (Oocyte [7]) was 20.3 and the EC50 (Xenopus laevis [8]) was 550 nM.

For `C[C@]12CC[C@@H](O)C[C@@H]1CC[C@@H]1[C@@H]2[C@@H](OCc2ccccc2)C[C@]2(C)C(=O)CC[C@@H]12`, the Activity (Oocyte [1]) was “inactive”, the EC50 (Xenopus laevis [2]) was 200 nM and the Ratio (Oocyte [3]) was 1.08. For the same compound, the Ratio (Oocyte [4]) was 24.4, the Activity (Xenopus laevis [12]) was “Toxic” and the IC50 [5] was 285 nM. For the same compound, the Ratio (Oocyte [6]) was 0.2, the Ratio (Oocyte [7]) was 2.96 and the EC50 (Xenopus laevis [8]) was 870 nM.

`C[C@@]12CC[C@H](O)C[C@H]1CC[C@@H]1[C@@H]2[C@H](OCc2ccccc2)C[C@@]2(C)C(=O)CC[C@@H]12` gave an EC50 (Xenopus laevis [2]) of 1960 nM, a Ratio (Oocyte [3]) of 0.89 and a Ratio (Oocyte [4]) of 0.6. For the same compound, the Activity (Xenopus laevis [12]) was “Toxic”, the IC50 [5] was greater than 10000 nM and the Ratio (Oocyte [6]) was 0. For the same compound, the Ratio (Oocyte [7]) was 0.85 and the EC50 (Xenopus laevis [8]) was 3450 nM.

`C[C@]12CC[C@@H](O)C[C@@H]1CC[C@@H]1[C@@H]2CC[C@@]2(C)[C@H]1CC[C@@]21CO1` gave a Ratio (Oocyte [3]) of 3.11, a Ratio (Oocyte [4]) of 33.7 and an IC50 [5] of 105 nM. For the same compound, the Ratio (Oocyte [6]) was 0.22 and the Ratio (Oocyte [7]) was 21.9.

Source: ChEMBL document CHEMBL2021778, “Neurosteroid analogues. 17. Inverted binding orientations of androsterone enantiomers at the steroid potentiation site on γ-aminobutyric acid type A receptors” (J Med Chem, 2012)
